Measured values gathered from unrelated publications.
Protocols differ between the studies behind these lines.
Target: Eukaryotic translation initiation factor 2-alpha kinase 3 (EIF2AK3, Homo sapiens, UniProt Q9NZJ5)
Residues used in one study (Q9NZJ5 30-1116): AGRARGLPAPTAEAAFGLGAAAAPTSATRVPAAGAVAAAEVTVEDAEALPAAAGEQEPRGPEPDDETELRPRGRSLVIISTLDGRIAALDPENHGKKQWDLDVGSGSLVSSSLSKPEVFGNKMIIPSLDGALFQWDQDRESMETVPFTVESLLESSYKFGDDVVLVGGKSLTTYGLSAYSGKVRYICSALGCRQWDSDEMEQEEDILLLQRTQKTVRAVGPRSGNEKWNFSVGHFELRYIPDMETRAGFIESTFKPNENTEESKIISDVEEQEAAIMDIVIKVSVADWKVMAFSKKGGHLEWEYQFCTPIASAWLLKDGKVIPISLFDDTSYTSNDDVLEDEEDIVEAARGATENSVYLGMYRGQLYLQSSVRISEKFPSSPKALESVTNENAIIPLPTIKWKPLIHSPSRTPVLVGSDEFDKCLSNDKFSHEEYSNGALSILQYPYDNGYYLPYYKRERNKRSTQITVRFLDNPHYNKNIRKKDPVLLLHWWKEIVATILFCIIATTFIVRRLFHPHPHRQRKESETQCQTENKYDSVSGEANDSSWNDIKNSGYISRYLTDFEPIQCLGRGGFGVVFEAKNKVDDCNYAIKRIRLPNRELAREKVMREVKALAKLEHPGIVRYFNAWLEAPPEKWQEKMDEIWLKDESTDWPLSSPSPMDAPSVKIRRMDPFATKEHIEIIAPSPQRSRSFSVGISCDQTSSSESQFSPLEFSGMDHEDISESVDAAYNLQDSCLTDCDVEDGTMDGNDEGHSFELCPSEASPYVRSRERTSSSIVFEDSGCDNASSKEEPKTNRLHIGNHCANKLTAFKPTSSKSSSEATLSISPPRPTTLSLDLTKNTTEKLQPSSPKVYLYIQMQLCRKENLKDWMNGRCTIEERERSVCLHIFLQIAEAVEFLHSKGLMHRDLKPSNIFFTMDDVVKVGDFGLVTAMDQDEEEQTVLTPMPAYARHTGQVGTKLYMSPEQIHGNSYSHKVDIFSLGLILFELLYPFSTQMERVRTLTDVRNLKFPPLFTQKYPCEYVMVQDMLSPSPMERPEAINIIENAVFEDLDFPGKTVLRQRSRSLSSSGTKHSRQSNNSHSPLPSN

Structure (SMILES) | effect on | mode | technique | tested at | measurement | value
Cc1cc(NC(=O)c2cccc3cc(-c4cccc5[nH]nc(N)c45)ccc23)ccc1F | enzyme activity | inhibitor |  | 0.1 µM | activity vs control | 94%
COc1cc(Nc2cnc(C#N)c(O[C@H](C)CN(C)C)n2)ncc1-c1cnn(C)c1 | enzyme activity | inhibitor | radiometric | 1 µM | remaining activity | 101%
CC(C)(C)c1nc2c(s1)c1nc(N)ncc1c1ccc(NS(=O)(=O)c3c(F)cccc3F)c(F)c12 | enzyme activity | inhibitor | radiometric | 1 µM | remaining activity | 47%
CC/C(=N\NC(=O)NCc1cccc(O)c1)c1ccc(O)c(C)c1O | enzyme activity | inhibitor |  | 0.1 µM | inhibition | 4.2%
CNC(=O)c1cc2c(Oc3ccc(NC(=O)C4(C(=O)Nc5ccc(F)cc5)CC4)cc3)ccnc2cc1OC | enzyme activity | inhibitor | radiometric | 1 µM | inhibition | 73%
Cc1ccc(C(=O)NCc2ccsc2)cc1C#Cc1cn(C(C)C)c2ncnc(N)c12 | enzyme activity | inhibitor |  | 1 µM | activity vs control | 82%
CCCCNc1ncc2c(-c3ccc(F)cc3)nn(C[C@H]3CC[C@H](N)CC3)c2n1 | target engagement in cells | inhibitor | chemoproteomics | 20 mM | inhibition | 17%
CC(C)(C)c1nc(-c2cccc(NS(=O)(=O)c3c(F)cccc3F)c2F)c(-c2ccnc(N)n2)s1 | enzyme activity | inhibitor | radiometric | 1 µM | remaining activity | 4%
Cc1cnc(NC2CCOCC2)nc1-n1cnc(C(=O)NC(CN)c2cc(F)cc(Cl)c2)c1 (stereo not drawn) | enzyme activity | inhibitor | radiometric | 1 µM | remaining activity | 101%
COc1cccc2c(NCc3ccccc3)nc(-n3c(N)nc4ccccc43)nc12 | target engagement in cells | inhibitor | chemoproteomics | 20 mM | inhibition | -7.4%
CN1CC(Oc2cnc(C#N)cc2-c2ccn3nc(NC(=O)C4CC4)cc3c2)C1 | enzyme activity | inhibitor |  | 1 µM | inhibition | 0%
FC(F)(F)Oc1cccc(-c2cnc3ccc(-c4ccncc4)nn23)c1 | enzyme activity | inhibitor | radiometric | 1 µM | activity vs control | 74%
Cc1ccc(NC(=O)c2ccc(C)c(C(F)(F)F)c2)cc1C#Cc1nn(C2CCC(O)CC2)c2ncnc(N)c12 (stereo not drawn) | cell-free assay |  |  | 10 µM | remaining signal | 39%
CCN(CC)c1ccc(C2=NNC(=O)CC2C)cc1[N+](=O)[O-] (stereo not drawn) | enzyme activity | inhibitor |  | 10 µM | remaining activity | 110%
COc1cc(/C=C/C(=O)CC(=O)/C=C/c2ccc(O)c(OC)c2)ccc1O | enzyme activity | inhibitor |  | 1 µM | activity vs control | 95%
